# From ChEMBL document CHEMBL4196050, “Design, synthesis, and biological evaluation of compounds with a new scaffold as anti-neuroinflammatory agents for the treatment of Alzheimer's disease” (Eur J Med Chem, 2018)
# pIC50: −log10 of the molar value. The source made the active and inactive calls. The rule behind the calls is not given here.
# Experiments:
# [1] = system: BV-2; assay: Antineuroinflammatory activity in mouse BV2 cells assessed as inhibition of LPS-induced TNFalpha production after 24 hrs by ELISA; type: functional, cell-based; conditions: BV-2, 24 h
# In short: (§1)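 BV2 cells plated at 4 × 10⁵ cells/mL, grown 48 h, medium replaced with DMEM. Compound added first, then LPS; incubated 24 h at 37 °C. TNF-α or IL-1β in culture medium measured by ELISA. % inhibition = (F_L − F_C)/(F_L − F₀) × 100 against LPS-only and unstimulated cells. IC50 by nonlinear regression of ≥3 independent experiments, mean SEM.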
# [2] = Permeability of the compound after 10 hrs by PAMPA; type: ADME; conditions: read-out: permeability
# In short: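 PAMPA-BBB: filter coated with porcine brain lipid in dodecane (20 mg/mL); acceptor PBS/EtOH (7:3). DMSO stocks (5 mg/mL) diluted 50-fold in PBS/EtOH into donor wells. Sandwich left 10 h at 25 °C; acceptor concentration read by UV plate reader. Pe from volumes, filter area, time and acceptor/equilibrium absorbance. Means SD of ≥3 experiments; Pe > 4.7 × 10⁻⁶ cm/s taken as BBB-permeable.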
# [3] = system: BV-2; assay: Antineuroinflammatory activity in mouse BV2 cells assessed as inhibition of LPS-induced NO production pretreated for 30 mins followed by LPS stimulation and measured after 24 hrs by Griess assay; type: functional, cell-based
# In short: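 BV2 microglia plated at 4 × 10⁵ cells/mL and grown 48 h, then medium replaced. Compounds at various concentrations given 30 min before LPS; incubated 24 h at 37 °C. Equal volume of Griess reagent added to medium, 10 min at room temperature, absorbance read at 540 nm. % inhibition = (F_L − F_C)/(F_L − F₀) × 100. IC50 by nonlinear regression, ≥3 independent experiments, mean SEM.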
# [4] = system: BV-2; assay: Antineuroinflammatory activity in mouse BV2 cells assessed as inhibition of LPS-induced IL-1beta production after 24 hrs by ELISA; type: functional, cell-based; conditions: BV-2, 24 h; in short: as §1
# [5] = biological target: Transcription factor p65 (Mus musculus) (UniProt Q04207); assay: Inhibition of LPS-induced p65 translocation from cytoplasm to nucleus in mouse BV2 cells up to 10 uM preincubated for 30 mins followed by LPS-stimulation for 16 hrs by Western blot analysis; type: cell-based
# Sequence of Transcription factor p65 (Mus musculus) (Q04207 whole entry): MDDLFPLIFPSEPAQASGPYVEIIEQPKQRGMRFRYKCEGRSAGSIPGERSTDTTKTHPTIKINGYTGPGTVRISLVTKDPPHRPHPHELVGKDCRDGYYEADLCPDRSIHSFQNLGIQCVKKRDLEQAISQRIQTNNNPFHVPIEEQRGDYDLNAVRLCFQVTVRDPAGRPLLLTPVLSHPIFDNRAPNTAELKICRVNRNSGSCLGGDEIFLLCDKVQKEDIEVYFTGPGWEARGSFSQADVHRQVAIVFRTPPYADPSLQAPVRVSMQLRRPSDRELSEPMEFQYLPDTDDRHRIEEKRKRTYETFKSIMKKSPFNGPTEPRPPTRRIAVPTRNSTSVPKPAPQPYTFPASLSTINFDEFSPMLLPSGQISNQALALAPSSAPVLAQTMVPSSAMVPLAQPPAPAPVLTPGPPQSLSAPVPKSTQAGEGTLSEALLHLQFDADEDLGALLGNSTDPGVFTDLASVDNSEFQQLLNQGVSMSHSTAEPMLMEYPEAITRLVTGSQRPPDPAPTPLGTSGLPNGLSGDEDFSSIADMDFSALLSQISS
# In short: (§2)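 BV2 cells in 6-well plates, with or without compound 30 min, then with or without LPS for 16 h. Lysed in RIPA with protease and phosphatase inhibitors; cytoplasmic and nuclear fractions separated; protein by BCA. Run on 10% SDS-PAGE, PVDF, milk/TBST block 2 h, primary antibody 4 °C overnight, secondary 2 h at room temperature, chemiluminescence. Phospho-ERK1/2 (Thr202/Tyr204), p38 (Thr180/Tyr182), JNK (Thr183/Tyr185), IκBα (Ser32); GAPDH and Lamin B references. Three independent experiments.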
# [6] = system: BV-2; assay: Antineuroinflammatory activity in mouse BV2 cells assessed as inhibition of LPS-induced iNOS production pretreated for 30 mins followed by LPS stimulation for 16 hrs by Western blot analysis; type: functional, cell-based
# [7] = biological target: Mitogen-activated protein kinase 1 and 3 (ERK2 and ERK1) (Mus musculus) (UniProt P63085+Q63844); assay: Inhibition of LPS-induced ERK1/2 phosphorylation in mouse BV2 cells up to 10 uM preincubated for 30 mins followed by LPS-stimulation for 16 hrs by Western blot analysis; type: cell-based; in short: as §2
# Sequence of Mitogen-activated protein kinase 1 and 3 (ERK2 and ERK1) (Mus musculus) (P63085 whole entry, looked up): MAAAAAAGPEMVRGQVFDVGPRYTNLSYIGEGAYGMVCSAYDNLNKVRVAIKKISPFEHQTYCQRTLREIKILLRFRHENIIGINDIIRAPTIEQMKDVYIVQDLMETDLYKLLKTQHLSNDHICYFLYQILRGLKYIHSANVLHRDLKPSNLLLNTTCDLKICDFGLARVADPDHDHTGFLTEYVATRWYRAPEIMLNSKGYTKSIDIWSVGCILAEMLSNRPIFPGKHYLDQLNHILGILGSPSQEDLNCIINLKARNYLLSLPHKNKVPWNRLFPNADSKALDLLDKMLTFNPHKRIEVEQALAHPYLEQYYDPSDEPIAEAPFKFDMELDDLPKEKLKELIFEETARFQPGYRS
# Sequence of Mitogen-activated protein kinase 1 and 3 (ERK2 and ERK1) (Mus musculus) (Q63844 whole entry, looked up): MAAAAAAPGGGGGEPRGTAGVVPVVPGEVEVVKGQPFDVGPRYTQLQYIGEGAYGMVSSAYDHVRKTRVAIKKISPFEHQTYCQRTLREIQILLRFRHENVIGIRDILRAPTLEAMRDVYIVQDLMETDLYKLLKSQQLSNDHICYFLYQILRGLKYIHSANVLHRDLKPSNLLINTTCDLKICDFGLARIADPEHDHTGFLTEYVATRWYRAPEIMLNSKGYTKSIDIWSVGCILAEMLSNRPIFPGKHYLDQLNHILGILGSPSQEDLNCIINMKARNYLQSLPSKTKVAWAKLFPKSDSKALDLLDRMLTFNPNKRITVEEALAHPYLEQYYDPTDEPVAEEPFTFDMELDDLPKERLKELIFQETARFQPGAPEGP
# [8] = biological target: T1, NF-kappa-B inhibitor alpha (Mus musculus) (UniProt Q9Z1E3); assay: Inhibition of LPS-induced IkappaBalpha phosphorylation in mouse BV2 cells up to 10 uM preincubated for 30 mins followed by LPS-stimulation for 16 hrs by Western blot analysis; type: cell-based; in short: as §2
# T1 sequence (whole entry): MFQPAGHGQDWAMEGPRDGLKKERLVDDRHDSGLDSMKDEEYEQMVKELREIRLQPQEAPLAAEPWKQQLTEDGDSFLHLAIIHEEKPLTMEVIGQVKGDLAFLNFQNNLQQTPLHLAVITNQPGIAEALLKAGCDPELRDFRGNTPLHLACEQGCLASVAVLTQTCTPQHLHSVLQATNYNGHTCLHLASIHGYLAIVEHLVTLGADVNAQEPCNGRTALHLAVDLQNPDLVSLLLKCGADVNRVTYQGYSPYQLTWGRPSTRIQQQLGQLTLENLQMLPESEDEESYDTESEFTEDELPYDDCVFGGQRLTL
# [9] = biological target: MAP kinase p38 (Mus musculus) (UniProt P47811+O08911+Q9WUI1+Q9Z1B7); assay: Inhibition of LPS-induced p38 phosphorylation in mouse BV2 cells up to 10 uM preincubated for 30 mins followed by LPS-stimulation for 16 hrs by Western blot analysis; type: cell-based; in short: as §2
# [10] = organism: Mus musculus; assay: Inhibition of LPS-induced JNK phosphorylation in mouse BV2 cells up to 10 uM preincubated for 30 mins followed by LPS-stimulation for 16 hrs by Western blot analysis; type: cell-based; in short: as §2
# [11] = Anti-inflammatory activity in LPS-induced mouse N9 cells assessed as reduction in IL-1beta production pretreated for 18 hrs followed LPS stimulation and measured after 48 hrs by ELISA; type: functional, cell-based
compound,measurement,setting,value
O=C(/C(=C/c1ccccc1)c1cccc(C(F)(F)F)c1)N1CCN(c2ncccn2)CC1,pIC50,[1],< 4.30
same,Papp at 10 h,[2],7.2 ×10⁻⁶ cm/s
same,pIC50,[3],4.40
same,pIC50,[4],4.60
O=C(/C(=C/c1ccc(Cl)cc1)c1ccc(F)cc1)N1CCN(c2ncccn2)CC1,pIC50,[1],4.75
same,Papp at 10 h,[2],7.8 ×10⁻⁶ cm/s
same,pIC50,[3],4.60
same,pIC50,[4],4.44
O=C(/C(=C/c1ccc(C(F)(F)F)cc1)c1cccc(C(F)(F)F)c1)N1CCN(c2ncccn2)CC1,pIC50,[1],5.16
same,Papp at 10 h,[2],9.3 ×10⁻⁶ cm/s
same,pIC50,[3],5.19
same,pIC50,[4],5.38
O=C(/C(=C/c1ccc(Cl)cc1)c1ccccc1)N1CCN(c2ncccn2)CC1,pIC50,[1],< 4.30
same,Papp at 10 h,[2],7.4 ×10⁻⁶ cm/s
same,pIC50,[3],< 4.30
same,pIC50,[4],< 4.30
COc1ccc(/C=C(/C(=O)N2CCN(c3ncccn3)CC2)c2cccc(C(F)(F)F)c2)cc1,pIC50,[1],4.58
same,Papp at 10 h,[2],14.7 ×10⁻⁶ cm/s
same,pIC50,[3],4.65
same,pIC50,[4],4.82
COc1ccccc1/C=C(/C(=O)N1CCN(c2ncccn2)CC1)c1cccc(C(F)(F)F)c1,pIC50,[1],4.46
same,Papp at 10 h,[2],9.7 ×10⁻⁶ cm/s
same,pIC50,[3],4.50
same,pIC50,[4],4.39
COc1ccc(O)c(/C=C(/C(=O)N2CCN(c3ncccn3)CC2)c2cccc(C(F)(F)F)c2)c1,pIC50,[1],< 4.30
same,Papp at 10 h,[2],12.7 ×10⁻⁶ cm/s
same,pIC50,[3],4.37
same,pIC50,[4],< 4.30
O=C(/C(=C/c1ccccc1)c1ccc(F)cc1)N1CCN(c2ncccn2)CC1,pIC50,[1],4.82
same,Papp at 10 h,[2],11.2 ×10⁻⁶ cm/s
same,pIC50,[3],5.09
same,pIC50,[4],4.99
O=C(/C(=C/C=C/c1ccccc1)c1cccc(C(F)(F)F)c1)N1CCN(c2ncccn2)CC1,pIC50,[1],5.59
same,inhibition,[5],inactive
same,inhibition,[6],Dose-dependent effect
same,Papp at 10 h,[2],12.6 ×10⁻⁶ cm/s
same,inhibition,[7],Active
same,inhibition,[8],inactive
same,inhibition,[9],Active
same,pIC50,[3],6.00
same,pIC50,[4],6.30
same,inhibition,[10],Active
COc1ccc(/C=C(/C(=O)N2CCN(c3ncccn3)CC2)c2ccc(F)cc2)cc1,pIC50,[1],4.38
same,Papp at 10 h,[2],10.5 ×10⁻⁶ cm/s
same,pIC50,[3],4.64
same,pIC50,[4],4.37
Cc1cc(-c2ccccc2)nnc1C(=O)N1CCN(c2ncccn2)CC1,pIC50,[11],8.47
COc1ccccc1/C=C(/C(=O)N1CCN(c2ncccn2)CC1)c1ccc(F)cc1,pIC50,[1],4.63
same,Papp at 10 h,[2],13.8 ×10⁻⁶ cm/s
same,pIC50,[3],5.00
same,pIC50,[4],4.74
Oc1ccc(/C=C/c2cc(O)cc(O)c2)cc1 [RESVERATROL],pIC50,[1],5.02
same,Papp at 10 h,[2],1.1 ×10⁻⁶ cm/s
same,pIC50,[3],4.95
same,pIC50,[4],5.06
O=C(/C(=C/c1cccc(Cl)c1)c1ccc(F)cc1)N1CCN(c2ncccn2)CC1,pIC50,[1],5.03
same,Papp at 10 h,[2],9.4 ×10⁻⁶ cm/s
same,pIC50,[3],4.96
same,pIC50,[4],4.92
O=C(/C(=C/c1ccc(F)cc1)c1ccc(F)cc1)N1CCN(c2ncccn2)CC1,pIC50,[1],4.43
same,Papp at 10 h,[2],14.3 ×10⁻⁶ cm/s
same,pIC50,[3],< 4.30
same,pIC50,[4],4.59
COc1ccccc1/C=C(/C(=O)N1CCN(c2ncccn2)CC1)c1ccccc1,pIC50,[1],4.67
same,Papp at 10 h,[2],12.3 ×10⁻⁶ cm/s
same,pIC50,[3],5.10
same,pIC50,[4],4.50
O=C(/C(=C/c1cccc(Cl)c1)c1ccccc1)N1CCN(c2ncccn2)CC1,pIC50,[1],4.79
same,Papp at 10 h,[2],11.2 ×10⁻⁶ cm/s
same,pIC50,[3],4.90
same,pIC50,[4],5.11
O=C(/C(=C/C=C/c1ccccc1)c1ccc(F)cc1)N1CCN(c2ncccn2)CC1,pIC50,[1],5.23
same,Papp at 10 h,[2],14.9 ×10⁻⁶ cm/s
same,pIC50,[3],5.10
same,pIC50,[4],5.62
O=C(/C(=C/c1cccc(Cl)c1)c1cccc(C(F)(F)F)c1)N1CCN(c2ncccn2)CC1,pIC50,[1],4.57
same,Papp at 10 h,[2],10.7 ×10⁻⁶ cm/s
same,pIC50,[3],4.43
same,pIC50,[4],4.82
O=C(/C(=C/c1ccc(C(F)(F)F)cc1)c1ccc(F)cc1)N1CCN(c2ncccn2)CC1,pIC50,[1],5.18
same,Papp at 10 h,[2],7.6 ×10⁻⁶ cm/s
same,pIC50,[3],5.52
same,pIC50,[4],5.05
O=C(/C(=C/c1ccc(F)cc1)c1cccc(C(F)(F)F)c1)N1CCN(c2ncccn2)CC1,pIC50,[1],4.70
same,Papp at 10 h,[2],12.3 ×10⁻⁶ cm/s
same,pIC50,[3],4.81
same,pIC50,[4],4.51
O=C(/C(=C/c1ccccc1)c1ccccc1)N1CCN(c2ncccn2)CC1,pIC50,[1],4.45
same,Papp at 10 h,[2],14.3 ×10⁻⁶ cm/s
same,pIC50,[3],4.75
same,pIC50,[4],< 4.30
COc1ccc(O)c(/C=C(/C(=O)N2CCN(c3ncccn3)CC2)c2ccccc2)c1,pIC50,[1],4.44
same,Papp at 10 h,[2],14.1 ×10⁻⁶ cm/s
same,pIC50,[3],4.32
same,pIC50,[4],4.94
COc1ccc(O)c(/C=C(/C(=O)N2CCN(c3ncccn3)CC2)c2ccc(F)cc2)c1,pIC50,[1],< 4.30
same,Papp at 10 h,[2],6.4 ×10⁻⁶ cm/s
same,pIC50,[3],4.33
same,pIC50,[4],< 4.30
O=C(/C(=C/c1ccc(Cl)cc1)c1cccc(C(F)(F)F)c1)N1CCN(c2ncccn2)CC1,pIC50,[1],4.37
same,Papp at 10 h,[2],5.1 ×10⁻⁶ cm/s
same,pIC50,[3],4.57
same,pIC50,[4],4.66
O=C(/C(=C/c1ccc(C(F)(F)F)cc1)c1ccccc1)N1CCN(c2ncccn2)CC1,pIC50,[1],4.67
same,Papp at 10 h,[2],8.2 ×10⁻⁶ cm/s
same,pIC50,[3],4.83
same,pIC50,[4],4.95
O=C(/C(=C/c1ccccc1Cl)c1cccc(C(F)(F)F)c1)N1CCN(c2ncccn2)CC1,pIC50,[1],4.60
same,Papp at 10 h,[2],15.1 ×10⁻⁶ cm/s
same,pIC50,[3],4.70
same,pIC50,[4],4.74
O=C(/C(=C/c1ccccc1Cl)c1ccccc1)N1CCN(c2ncccn2)CC1,pIC50,[1],4.75
same,Papp at 10 h,[2],9.4 ×10⁻⁶ cm/s
same,pIC50,[3],5.00
same,pIC50,[4],5.03
O=C(/C(=C/c1ccccc1Cl)c1ccc(F)cc1)N1CCN(c2ncccn2)CC1,pIC50,[1],4.96
same,Papp at 10 h,[2],11.3 ×10⁻⁶ cm/s
same,pIC50,[3],5.14
same,pIC50,[4],5.28
COc1ccc(/C=C(/C(=O)N2CCN(c3ncccn3)CC2)c2ccccc2)cc1,pIC50,[1],4.77
same,Papp at 10 h,[2],10.3 ×10⁻⁶ cm/s
same,pIC50,[3],5.02
same,pIC50,[4],5.47
